Measured values from publication PMC3848259 (Cellular signalling, 2013).
Entries after “also recorded” stand apart in the source; their conditions may differ.

What was measured:
[1] = biological target: T1, RGS4-Gαo binding (Rattus norvegicus, UniProt P49799); assay: Flow Cytometry Protein Interaction Assay; settings: read-out: FCPIA IC50, compounds 100 nM-100 μM, three independent experiments
T1 sequence (P49799 52-205 limits assumed): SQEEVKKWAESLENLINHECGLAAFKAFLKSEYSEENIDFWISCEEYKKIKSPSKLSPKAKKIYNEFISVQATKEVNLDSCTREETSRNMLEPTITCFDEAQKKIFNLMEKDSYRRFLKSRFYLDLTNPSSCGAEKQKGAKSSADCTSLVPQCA
Procedure, shortened: (§1)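 Multiplexed bead assay: biotinylated MBP-Δ51 RGS4, cysteine-free Δ51 RGS4 (seven RGS-box Cys→Ala) and His-tagged RGS8 (61–198) on separate streptavidin Luminex bead sets. Buffer 50 mM HEPES pH 7.4, 100 mM NaCl, 0.1% lubrol, 1% BSA. Test compound (100 nM–100 μM) for 15 min at RT. AlexaFluor532-Gαo (30 nM final) with GDP·AlF4 and 1 mM MgCl for 30 min at RT. Read by flow cytometry; nonlinear regression.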

[2] = biological target: T2, RGS4 stimulation of Gαi1 (R178M/A326S) GTP hydrolysis (Rattus norvegicus, UniProt P49799); assay: Receptor-independent steady-state GTPase acceleration protein assay; format: biochemical; settings: read-out: SS-GAP IC50; 200 nM Δ51 RGS4-MBP, 6 μM Gαi1 (R178M/A326S), 300 μM GTP
T2 sequence (P49799 52-205): T1 sequence (P49799 52-205 limits assumed)
Procedure, shortened: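 Receptor-independent GTPase: Δ51 RGS4 (residues 52-205)-MBP with His-tagged Gαi1 R178M/A326S. Buffer: 50 mM HEPES pH 7.4, 100 mM NaCl, 0.01% Lubrol, 5 mM MgCl, 10 μg/mL BSA. Test compound in half-log steps, 100 nM–100 μM. Started with GTP; 120 min at room temperature. Quenched with HCl/malachite green plus citrate stabiliser, 20 min, then A630. IC50 by nonlinear regression; three independent experiments, duplicate wells.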

[3] = biological target: T3, RGS7 (Homo sapiens, UniProt P49802); assay: Multiplexed FCPIA, RGS7; format: binding; settings: 100 nM to 100 μM, RGS7 lacks cysteine residues
T3 sequence (P49802 333-448 limits assumed): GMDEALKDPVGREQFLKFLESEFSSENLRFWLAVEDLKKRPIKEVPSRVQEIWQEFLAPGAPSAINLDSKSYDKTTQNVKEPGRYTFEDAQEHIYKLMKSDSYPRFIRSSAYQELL

[4] = system: RGS4 in HEK293-FlpIn-TREx/M3R/RGS4 cells; assay: Cell-based calcium signaling assay in M3-R4 cells; design: species or system human; settings: read-out: Cellular Activity IC50, Dox treated, carbachol-stimulated calcium
[5] = biological target: T4, RGS16 (Homo sapiens, UniProt O15492); assay: Multiplexed FCPIA, RGS16; format: binding; settings: 100 nM to 100 μM
T4 sequence (O15492 1-202): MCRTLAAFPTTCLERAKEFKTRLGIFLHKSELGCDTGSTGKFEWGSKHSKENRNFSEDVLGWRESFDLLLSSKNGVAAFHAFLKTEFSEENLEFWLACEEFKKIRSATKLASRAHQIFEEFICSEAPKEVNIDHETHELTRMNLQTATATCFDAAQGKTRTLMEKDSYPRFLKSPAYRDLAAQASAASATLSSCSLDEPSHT
Procedure, shortened: (§2)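 Biotinylated RGS proteins (RGS16 full-length, RGS19 ΔC11, both MBP fusions) were each coupled to separate streptavidin Luminex bead sets and pooled per well. Buffer: 50 mM HEPES pH 7.4, 100 mM NaCl, 0.1% lubrol, 1% BSA. Test compound (100 nM–100 μM) or DMSO added for 15 min at room temperature. AlexaFluor 532-Gαo (30 nM final) with GDP·AlF4/1 mM MgCl added for 30 min. Flow-cytometric binding read; nonlinear regression.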

[6] = biological target: T1, RGS4-Gαo binding; assay: FCPIA reversibility; settings: 100 μM compound; for inhibition of RGS4-G-protein binding: FCPIA; for reversibility of RGS4 inhibition: beads washed three times, ten minute washing period
Procedure, shortened: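 Biotinylated RGS4 on streptavidin Luminex beads preincubated 30 min at room temperature with 100 μM test compound or DMSO, then washed three times in 50 mM HEPES pH 7.4/100 mM NaCl/0.1% lubrol/1% BSA. Beads split: one set re-dosed with 100 μM compound, other DMSO. Each then mixed with AlexaFluor 532-Gαo (30 nM final) plus GDP·AlF4/1 mM MgCl. Binding read by flow cytometry. Three independent experiments.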

[7] = biological target: T5, RGS19 (Homo sapiens, UniProt P49795); assay: Multiplexed FCPIA, RGS19; format: binding; settings: 100 nM to 100 μM
T5 sequence (P49795 1-206 limits assumed): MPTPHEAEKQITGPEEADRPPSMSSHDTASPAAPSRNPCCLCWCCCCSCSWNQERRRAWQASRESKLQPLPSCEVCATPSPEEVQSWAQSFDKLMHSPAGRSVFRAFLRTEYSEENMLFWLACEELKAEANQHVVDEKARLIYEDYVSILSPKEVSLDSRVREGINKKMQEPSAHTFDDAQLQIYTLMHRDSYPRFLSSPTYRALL
Procedure, shortened: as §2

[8] = biological target: T6, RGS8 (Homo sapiens, UniProt P57771); assay: Multiplexed FCPIA, RGS8; format: binding
T6 sequence (P57771 61-198 isoform P57771-2): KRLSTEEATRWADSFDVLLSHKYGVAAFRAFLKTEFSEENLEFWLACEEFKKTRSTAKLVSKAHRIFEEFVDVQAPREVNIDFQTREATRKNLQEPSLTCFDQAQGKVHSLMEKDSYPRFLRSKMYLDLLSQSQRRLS
Procedure, shortened: as §1

[9] = biological target: RGS4 (-Cys) (Homo sapiens, UniProt P49798, C132A/C148A/C183A/C197A/C204A/C71A/C95A); assay: Multiplexed FCPIA, RGS4 lacking cysteines; format: binding
Sequence of RGS4 (-Cys) (P49798 52-205 C71A/C95A/C132A/C148A/C183A/C197A/C204A limits assumed, species assumed): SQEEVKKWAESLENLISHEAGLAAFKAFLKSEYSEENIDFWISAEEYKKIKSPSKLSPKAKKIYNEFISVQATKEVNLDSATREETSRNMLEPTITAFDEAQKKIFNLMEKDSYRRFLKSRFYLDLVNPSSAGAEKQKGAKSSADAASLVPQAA
Procedure, shortened: as §1

activity against RGS16 [5] | SMILES | IC50 [1] [µM] | IC50 [2] [µM] | activity towards RGS7 [3] | IC50 [4] [µM] | inhibition of RGS4-G-protein binding [6] | reversibility of RGS4 inhibition [6] | potency difference RGS4 versus RGS19 [7] [fold] | Inhibition of Gα binding to RGS8 [8] | Inhibition of Gα binding to RGS4 (-Cys) [9]
– | COc1ccc(NC(=O)/C(Cl)=C(/Cl)[S+]([O-])Cc2ccccc2)cn1 (stereo not drawn) [CID 1472216] | 1.7 ± 0.5 | 1.6 ± 0.4 | – | – | – | – | – | – | –
activity was observed | O=C1N=c2ccccc2=C1c1c(O)n(-c2cccc(F)c2)[nH]c1=O [CID 5428579] | 8.2 | 55.8 | showed activity towards RGS7; also recorded: activity was observed | 35.5 | greater than 85% | more than 50% | – | – | –
– | CN1C(=O)/C(=C\c2ccc(Br)s2)C(=O)NC1=S [CID 1777233] | 15.3 | 9.4 | – | 20 | greater than 85% | more than 50% | 2 | – | –
– | Br.CN1CCc2cc(O)cc3c2[C@H]1Cc1ccc(O)c(O)c1-3 [CID 11957531] | – | – | – | – | – | – | – | Inhibition of Gα binding to RGS4 (-Cys) or RGS8 occurred | Inhibition of Gα binding to RGS4 (-Cys) or RGS8 occurred
– | Br.CCCN1CCc2cc(O)cc3c2[C@H]1Cc1ccc(O)c(O)c1-3 [CID 10069059] | – | – | – | – | – | – | – | Inhibition of Gα binding to RGS4 (-Cys) or RGS8 occurred | Inhibition of Gα binding to RGS4 (-Cys) or RGS8 occurred
– | Cc1ccc(/C=C2\C(=O)NC(=S)N(c3ccc(F)cc3)C2=O)s1 [CID 1389577] | 18.3 | 10.9 | showed activity towards RGS7; also recorded: activity was observed | 15 | greater than 85% | more than 50% | – | – | –
– | O=C1NC(=S)N(c2ccccc2F)C(=O)/C1=C\c1cccs1 [CID 1905297] | 27.9 | 35.6 | – | 23.8 | greater than 85% | more than 50% | – | – | –
